This note sets out measurements from ChEMBL document CHEMBL1932916, “A carbamate-based approach to primaquine prodrugs: antimalarial activity, chemical stability and enzymatic activation” (Bioorg Med Chem, 2012).

Data set [1] can be described thus: Alkaline hydrolysis of the compound assessed as rate constant by HPLC analysis. The format is physicochemical. In short, it runs like this: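 Borate and NaOH buffers with 20% (v/v) acetonitrile, ionic strength 0.5 M (NaClO4), 37 °C. Alkyl carbamates followed by HPLC (RP-8 column, acetonitrile/water/KH2PO4 1 M 55:40:5) as substrate loss and primaquine formation; aliquots neutralised with HCl before injection; aryl carbamates by fixed-wavelength UV decay of substrate. Second-order constant k_OH.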

For data set [2], the system named is Liver. Put plainly: Half life for prodrug activation in rat liver homogenate by HPLC analysis. Format: tissue-based. The settings on record: in vitro. An outline of the steps: (§1)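 Liver homogenate at 2 mg protein/mL in pH 7.4 PBS, 37 °C, with NADPH-generating system (glucose-6-phosphate 6.25 mM, NADP 1.25 mM, MgCl2 6 mM, G6PDH 2.5 U/mL). Substrates dissolved in PBS at initial 0.25–5.0 mM. HPLC followed substrate loss and primaquine formation. First-order k_liver determined in triplicate.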

Data set [3] relates to Liver. Put plainly: Prodrug activation in rat liver homogenate assessed as rate constant by HPLC analysis. The format is tissue-based. To be noted: tissue homogenate. An outline of the steps: as §1
Data set [4] has as its system Plasma. Put plainly: Half life for prodrug activation in 50% human plasma by HPLC analysis. The format is cell-free. In short, it runs like this:
(§2)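 Pooled heparinised plasma from healthy donors, stored at -70 °C, diluted to 50% (v/v) with pH 7.4 isotonic phosphate buffer. Carbamate added from 10^-2 M stock, 37 °C. Aliquots quenched into acetonitrile, then HPLC quantitation of substrate, primaquine and, for aryl esters, phenol against standards. First-order k_plasma determined in triplicate.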

A short description of data set [5]: Half life in aqueous buffer pH 7.4 by HPLC analysis. Format: physicochemical. In short, it runs like this: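 Non-enzymatic hydrolysis in pH 7.4 phosphate buffer, 20% (v/v) acetonitrile, 37 °C. Reaction followed by HPLC (RP-8 column, acetonitrile/water/KH2PO4 eluant) monitoring substrate loss and primaquine formation.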
A further data set has as its system Plasmodium berghei ANKA. Put plainly: Gametocytocidal activity against Plasmodium berghei ANKA 25R/10 infected in Balb/C mouse assessed as reduction in number of oocysts per mosquito at 15 mg/kg, ip after 2 hrs feed Anopheles stephensi mosquitoes for 2 hrs on compound treated animals measured after 10 days post feed by stereomicroscopy. Format: functional, organism-based. The arrangement: dose 15 mg/kg. An outline of the steps: (§3)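 Balb C mice infected ip with 10^7 P. berghei ANKA 25R/10-parasitised erythrocytes. At day 4, once gametocytes were seen on Giemsa films, mice were grouped (six per group). A single ip dose of 15 mg/kg was given, with saline-treated controls run separately for each compound. After 2 h, anaesthetised mice were fed to A. stephensi. Midgut oocysts counted at day 10 post-feed; reported as % infected mosquitoes and mean oocysts per mosquito.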

Data set [6] is described as follows: Octanol-phosphate buffer partition coefficient, log D of the compound at pH 7.4 after 30 mins by HPLC analysis. The format is physicochemical. An outline of the steps: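 1-Octanol and pH 7.4 phosphate buffer, mutually pre-saturated, 22 °C. Compound dissolved in octanol and the mixture shaken 30 min to equilibrium. Each phase assayed by HPLC, and D taken as the octanol/buffer peak-area ratio. Mean of three experiments.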

Data set [7] is described as follows: Gametocytocidal activity against Plasmodium berghei ANKA 25R/10 infected in Balb/C mouse assessed as infected mosquitoes at 15 mg/kg, ip after 2 hrs feed Anopheles stephensi mosquitoes for 2 hrs on compound treated animals measured after 10 days post feed by stereomicroscopy (reference value: 80%). Format: functional. The settings on record: route intraperitoneal. In short, it runs like this:
as §3

Data set [8] is described as follows: Dissociation constant, pKa of the compound. Format: physicochemical.
The test system of data set [9] is Plasma. Put plainly: Prodrug activation in 50% human plasma assessed as rate constant by HPLC analysis. The format is cell-free. An outline of the steps:
as §2

Data set [10] has as its system Liver. Put plainly: Prodrug activation in rat liver homogenate assessed as primaquine release by HPLC analysis. The format is tissue-based. The settings on record: tissue homogenate. In short, it runs like this: as §1
For data set [11], the system named is Plasma. The data set can be described thus: Stability of the compound in 50% human plasma for 3 hrs by HPLC analysis. The format is ADME, cell-free. In short, it runs like this:
as §2

The nature of data set [12]: Gametocytocidal activity against Plasmodium berghei ANKA 25R/10 infected in Balb/C mouse assessed as infected mosquitoes at 15 mg/kg, ip after 2 hrs feed Anopheles stephensi mosquitoes for 2 hrs on compound treated animals measured after 10 days post feed by stereomicroscopy (reference value: 91%). Format: functional. The settings on record: route intraperitoneal. In short, it runs like this:
as §3

In data set [13] the test system is Plasma. Put plainly: Prodrug activation in 50% human plasma preincubated with 20 mM DIFP by HPLC analysis. Format: cell-free. In short, it runs like this: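 Same 50% human plasma incubation at 37 °C with HPLC monitoring, but plasma pre-incubated with 20 mM DIFP to inhibit serine cholinesterase before substrate addition.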

The source made the active and inactive calls. The rule behind the calls is not given here.

As to `COc1cc(NC(C)CCCNC(=O)Oc2ccccc2)c2ncccc2c1` (centres undefined), the figures for the Activity in data set [1] and in data set [7] were 2.64 M⁻¹ s⁻¹ and 65%, respectively. Moreover, the values for the t1/2 in the data set with Liver [2] and in the data set on Plasma [4] were 9.5 h and 3.62 h, respectively. Besides, the Drug metabolism in the data set on Liver [3] was found to be 7.26 ×10⁻² /hr; in the data set on Plasma [9], 5.34 ×10⁻⁵ /s. In [5], this compound had a half-life of 288 h. In addition, the result in the data set with Plasmodium berghei ANKA was Active. In data set [6], this compound yielded a logD at 0.5 h of 4.27. The pKa in data set [8] is 9.95.

On to `CCOC(=O)NCCCC(C)Nc1cc(OC)cc2cccnc12` (centres undefined), for which the Activity was determined as 9.34 ×10⁻⁷ /M/s in data set [1] and 19% in data set [12]. In the data set with Liver [2], the t1/2 worked out at 15.1 h. The figures for the Drug metabolism entry with Liver [10] and in the data set on Liver [3] were “Not Active” and 4.56 ×10⁻² /hr, respectively. For the same compound, the Stability result in the data set on Plasma [11] is recorded as “Stable”. Also, the result in the data set on Plasmodium berghei ANKA was Active. This compound yielded a pH-dependent lipophilicity (logD) at 0.5 h in data set [6] of 3.02. In [8], the pKa came out at 15.9.

Consider `CCCCCCOC(=O)NCCCC(C)Nc1cc(OC)cc2cccnc12` (centres undefined), for which the Activity in data set [1] is recorded as 3.49 ×10⁻⁷ /M/s; in [12] it was 24%. Also, in the data set with Liver [2], the t1/2 was 10.4 h. The Drug metabolism result with Liver [10] is recorded as “Not Active”; in the data set with Liver [3], 6.63 ×10⁻² /hr. Besides, the Stability entry in the data set with Plasma [11] was “Stable”. The outcome in the data set with Plasmodium berghei ANKA was Active. In data set [6], the logD at 0.5 h is 4.64.

Regarding `COc1ccc(OC(=O)NCCCC(C)Nc2cc(OC)cc3cccnc23)cc1` (centres undefined), the Activity came to 9.1 ×10⁻¹ /M/s in [1] and 74% in [7]. For the same compound, the results for the t1/2 with Liver [2] and in the data set on Plasma [4] were 10.3 h and 7.78 h, respectively. Moreover, the Drug metabolism in the data set on Liver [3] was determined as 6.7 ×10⁻² /hr; in the data set with Plasma [9], 2.45 ×10⁻⁵ /s. The compound also came in with a half-life in [5] greater than 720 h. The logD at 0.5 h in [6] worked out at 4.23. In [8], the pKa stood at 10.2.

`CCOC(=O)COC(=O)NCCCC(C)Nc1cc(OC)cc2cccnc12` (centres undefined): the Activity in data set [1] stood at 2.5 M⁻¹ s⁻¹. In addition, in [5], the half-life was 240 h. The same compound had a pH-dependent lipophilicity (logD) at 0.5 h in data set [6] of 3.09. In [8], the pKa came out at 12.9.

On to `COc1cc(NC(C)CCCNC(=O)Oc2ccc([N+](=O)[O-])cc2)c2ncccc2c1` (centres undefined), for which the Activity in data set [1] is listed as 2.4 ×10⁴ /M/s. Also, in the data set on Plasma [4], the t1/2 was 0.00267 h. Further, the half-life in [5] amounted to 0.035 h. Further, in data set [6], the logD at 0.5 h was found to be 4.23. In data set [8], this compound showed a pKa of 7.14.

As to `COc1cc(NC(C)CCCNC(=O)Oc2ccc(Cl)cc2)c2ncccc2c1` (centres undefined), the Drug metabolism entry with Plasma [13] is “Not Active”; with Liver [3], 5.85 ×10⁻² /hr; with Plasma [9], 3.06 ×10⁻⁴ /s. The Activity in data set [1] amounted to 7.17 M⁻¹ s⁻¹. The t1/2 was 11.8 h with Liver [2] and 0.638 h with Plasma [4]. Further, the half-life in data set [5] was 96 h. The logD at 0.5 h in data set [6] was determined as 4.44. The pKa in data set [8] was 9.38.

On to `COc1cc(NC(C)CCCN)c2ncccc2c1` (centres undefined) [PRIMAQUINE], for which, in the data set with Plasmodium berghei ANKA, the result was Active. The Activity in [7] amounted to 3.9%.

As for `COc1cc(NC(C)CCCNC(=O)OCC(F)(F)F)c2ncccc2c1` (centres undefined), the Activity in data set [1] is given as 3.95 ×10⁻³ /M/s; in data set [12], 72%. In addition, the t1/2 in the data set with Liver [2] is 13.7 h. Moreover, the Drug metabolism result in the data set with Liver [10] was “Not Active”; in the data set on Liver [3] it was 5.04 ×10⁻² /hr. For the same compound, the Stability entry in the data set with Plasma [11] is on record as “Stable”. Besides, in [6], the logD at 0.5 h was 3.41. This compound gave a pKa in data set [8] of 12.4.

One may read the half-life as how long it takes for the measured level to halve. One may read the logD as the decadic logarithm of the distribution of all forms, ionised or not, between an organic phase and buffer at a given pH. Low values mean a more hydrophilic compound, high ones a more lipophilic compound. For orientation: pKa means the pH at which an ionisable group is half protonated.
